Measured values: ChEMBL document CHEMBL1151863, “Discovery of thioether-bridged cyclic pentapeptides binding to Grb2-SH2 domain with high affinity” (Bioorg Med Chem Lett, 2009)
pKd: −log10 of the molar value. Numbered stars: 1 amine (or outer) side, 2 acyl side, 3 side chain; on linkers, the order of the positions; unused ones are H or OH. Bridge positions count the residues as written; N and C are the ends. Square brackets hold non-standard residues; d marks the D form. Peptide text beside a SMILES is read from it. pY = N[C@@H](Cc1ccc(OP(=O)(O)O)cc1)C(=O)O; X1 = O=C(C1(N[*:1])CCCNC1)[*:2]

Target: Growth factor receptor-bound protein 2 (Homo sapiens, UniProt P62993)
Sequence (P62993 whole entry, the tested form may be a part): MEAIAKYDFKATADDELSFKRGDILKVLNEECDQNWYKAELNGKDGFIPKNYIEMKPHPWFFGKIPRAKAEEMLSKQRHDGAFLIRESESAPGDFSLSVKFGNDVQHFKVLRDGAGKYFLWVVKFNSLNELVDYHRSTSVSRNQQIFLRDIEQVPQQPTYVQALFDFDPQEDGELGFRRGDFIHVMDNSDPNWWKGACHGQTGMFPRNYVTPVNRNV
Test: Binding affinity to GST-tagged recombinant Grb2 SH2 domain by Biacore assay
Outline: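 Surface plasmon resonance (Biacore) binding to the Grb2-SH2 domain, reported as Kd. Values are means of two experiments, with standard deviation given.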

SMILES | pKd
NC(=O)C[C@H]1NC(=O)C2(CCCCC2)NC(=O)[C@@H](Cc2ccc(OP(=O)(O)O)cc2)NC(=O)C[S@@+]([O-])C[C@H](C(N)=O)NC(=O)[C@@H](Cc2ccc3ccccc3c2)NC1=O (single isomer, unassigned) | 5.32
CC(C)[C@@H]1NC(=O)[C@H](CC(N)=O)NC(=O)C2(CCCNC2)NC(=O)[C@H](Cc2ccc(OP(=O)(O)O)cc2)NC(=O)CSC[C@@H](C(N)=O)NC1=O (some centres not stated) ({CH2CO}-[pY][X1]NVC-NH2; thioether N-5) | 6.44
